Measured values from different studies.
Compare with care: the assays were run in different laboratories.
Target: Calcium/calmodulin-dependent protein kinase kinase 2 (CAMKK2, Homo sapiens, UniProt Q96RR4)

| SMILES | observed | action | technique | concentration | quantity | value |
| --- | --- | --- | --- | --- | --- | --- |
| CCS(=O)(=O)c1cc2cc(C[C@@](O)(CC(C)(C)c3ccc(F)cc3C(N)=O)C(F)(F)F)[nH]c2cn1 | cell-free assay | – | competition with immobilised ligand | 1 µM | remaining binding | 56% |
| Nc1ncnc2occ(-c3ccc(NC(=O)Nc4cc(C(F)(F)F)ccc4F)cc3)c12 | cell-free assay | inhibitor | – | 20 µM | remaining signal | 24% |
| CS(=O)(=O)c1cc(C2(NC(=O)c3cncc4c3cnn4-c3ccc(F)cc3)CC2)ccn1 | cell-free assay | – | competition with immobilised ligand | 1 µM | remaining binding | 75% |
| O=C(O)c1ccc2c3c1cccc3c(=O)n1c3ccccc3nc21 | cell-free assay | – | – | 0.5 µM | remaining signal | 7.88% |
| COc1cc(Nc2cnc(C#N)c(O[C@H](C)CN(C)C)n2)ncc1-c1cnn(C)c1 | enzyme activity | inhibitor | radiometric | 10 µM | remaining activity | 71% |
| Cc1ccc(C(=O)NCc2ccsc2)cc1C#Cc1cn(C(C)C)c2ncnc(N)c12 | enzyme activity | inhibitor | – | 1 µM | activity vs control | 110% |
| Cn1c2c(c3ccc(Cl)c(Cl)c31)C(C#N)C1(CCCC1)NC2=O (centres unmarked) | thermal stability | – | DSF | 10 µM | ΔTm | 0.3 °C |
| O=C(O)c1cc(-c2ccc(C3CCNCC3)cc2)c2ccc(-c3ccc(C(F)(F)F)cc3)cc2c1 | cell-free assay | – | competition with immobilised ligand | 1 µM | remaining binding | 100% |
| FC(F)(F)Oc1cccc(-c2cnc3ccc(-c4ccncc4)nn23)c1 | enzyme activity | inhibitor | radiometric | 5 µM | activity vs control | 60% |
| CCN1CCC2(CC1)NC(=O)c1c(c3ccc(Cl)c(Cl)c3n1C)C2C#N (racemic) | thermal stability | – | DSF | 10 µM | ΔTm | 0.5 °C |
| CC(=O)Nc1c(C(C)=O)c(=O)n(C)c2nc(-c3ccc(Cl)cc3Cl)c(-c3ccc(Cl)cc3)cc12 | cell-free assay | – | competition with immobilised ligand | 1 µM | remaining binding | 100% |
| O=C(CSc1nc2nccnc2c(=O)n1CCc1ccccc1)Nc1nccs1 | enzyme activity | inhibitor | – | 10 µM | inhibition | 5% |
| Nc1nc(Nc2ccccc2)sc1C(=O)c1c(F)cccc1F | enzyme activity | inhibitor | – | 10 µM | remaining activity | 12% |
| COc1cc2nccc(Oc3ccc(NC(=O)Nc4ccc(F)cc4F)c(F)c3)c2cc1OC | thermal stability | – | DSF | 10 µM | ΔTm | 5 to 10 °C |
| O=C1Nc2ccc(Cl)cc2C1=Cc1cc(Cl)c(O)c(Cl)c1 | cell-free assay | – | – | 0.5 µM | remaining signal | 51.5% |
| COc1ccc2c(c1)O[C@H](c1ccc(OC)c(OC)c1)C[C@@H]2NC(=O)C1(c2ccc3c(c2)OC(F)(F)O3)CC1 | cell-free assay | – | competition with immobilised ligand | 1 µM | remaining binding | 100% |
| Cn1c(=O)n(-c2ccc(C(C)(C)C#N)cc2)c2c3cc(-c4cnc5ccccc5c4)ccc3ncc21 | enzyme activity | inhibitor | – | 10 µM | remaining activity | 61% |
| Cn1c2c(Cl)c(Cl)ccc2c2cc[nH]c(=O)c21 | thermal stability | – | DSF | 10 µM | ΔTm | 0.6 °C |
| CC(C)(C)c1nc2c(s1)c1nc(N)ncc1c1ccc(NS(=O)(=O)c3c(F)cccc3F)c(F)c12 | enzyme activity | inhibitor | radiometric | 1 µM | remaining activity | 107% |
| Cc1cnc(NC2CCOCC2)nc1-n1cnc(C(=O)NC(CN)c2cc(F)cc(Cl)c2)c1 (centres unmarked) | enzyme activity | inhibitor | radiometric | 1 µM | remaining activity | 81% |
| Cc1cc(NC(=O)c2cccc3cc(-c4cccc5[nH]nc(N)c45)ccc23)ccc1F | enzyme activity | inhibitor | – | 0.1 µM | activity vs control | 90% |
| FC(F)c1nc2ccccc2n1-c1nc(N2CCOCC2)nc(N2CCOCC2)n1 | enzyme activity | inhibitor | – | 10 µM | remaining activity | 87% |
| CCc1ccccc1C(=O)Nc1n[nH]c2c(C)c(F)c(C3C(C#N)=C(C)N(C)C(C)=C3C#N)cc12 | cell-free assay | – | competition with immobilised ligand | 1 µM | remaining binding | 95% |
| c1ccc(CNc2nc(N3CCOc4ccccc43)nc3c2CCCC3)cc1 | target engagement in cells | inhibitor | chemoproteomics | 20 mM | inhibition | 0.1% |
| O=C1NC(=O)c2cc(Nc3ccc(F)cc3)c(Nc3ccc(F)cc3)cc21 | cell-free assay | – | – | 0.5 µM | remaining signal | 88.3% |
| COc1cc(-c2cn(C3CCc4ccccc4N(CC(F)(F)F)C3=O)nn2)ccc1-n1ccc(C)n1 (centres unmarked) | cell-free assay | – | competition with immobilised ligand | 1 µM | remaining binding | 100% |
| O=C(Nc1cnn(-c2csc(C(=O)NC3COC3)c2)c1)Nc1c(F)cccc1Cl | enzyme activity | inhibitor | – | 5 µM | remaining activity | 81% |
| CC(C)(C)C(=O)c1sc(NC2CCCCC2)nc1N | enzyme activity | inhibitor | – | 10 µM | remaining activity | 83% |
| CCCOc1ccc([C@H]2[C@H](C(=O)O)[C@@H](c3ccc4c(c3)OCO4)CN2CC(=O)Nc2c(CC)cccc2CC)cc1 | cell-free assay | – | competition with immobilised ligand | 1 µM | remaining binding | 93% |
